Broadly, the solubility is the dissolved amount per volume that the medium holds. Broadly, the pIC50 is the IC50 on a negative log10 scale, so that one unit is a factor of ten. Higher therefore signals a low IC50.

The nature of series [1]: Solubility in culture medium in presence of 5% fetal calf serum. The following applies: culture medium with 5% fetal calf serum. In kind it is physicochemical. The procedure, abridged: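 Solubility determined at 22 °C in culture medium containing 5% fetal calf serum.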
Series [2] concerns HT-29. Briefly: Ratio of IC50 for HT29 cells in aerobic condition to IC50 for HT29 cells in hypoxic condition after 4 hrs. In kind it is functional, Homo sapiens. The procedure, abridged: (§1)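 Aerobic and anoxic (H2/Pd chamber) IC50s measured in the same experiment after 4 h exposure, HT29 or SiHa cells. Ratio computed as aerobic IC50/anoxic IC50.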
The test system of series [3] is SiHa. Kind of series: Ratio of IC50 for SiHa cells in aerobic condition to IC50 for SiHa cells in hypoxic condition after 4 hrs. Type of series: functional, Homo sapiens. The procedure, abridged: as §1
For series [4], the system named is HT-29. Kind of series: Cytotoxicity against HT29 cells under hypoxic condition after 4 hrs. The following applies: Homo sapiens, HT-29, 4 h. In kind it is functional, cell-based. The procedure, abridged: (§2)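 HT29 or SiHa cells exposed to drug for 4 h in 96-well plates under anoxia (H2/Pd anaerobic chamber). IC50 determined.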
The test system of series [5] is SiHa. Briefly: Cytotoxicity against SiHa cells under hypoxic condition after 4 hrs. In kind it is functional, cell-based. The following applies: Homo sapiens. The procedure, abridged: as §2
The subject of series [6] is HT-29. Briefly: Cell viability in anoxic HT29 cells assessed as drug level providing 10% surviving fraction by clonogenic assay. In kind it is cell-based. The settings on record: human.
The test system of series [7] is HT-29. Briefly: Drug penetration in anoxic HT29 cells assessed as penetration half distance. Type of series: ADME, cell-based. The settings on record: human.

pIC50: −log10 of the molar value.

For `Cl.[O-][n+]1nc(CCCN2CCCCC2)[n+]([O-])c2ccccc21`, the solubility in series [1] is 43 mM.
For `CCc1n[n+]([O-])c2ccc(OCCO)cc2[n+]1[O-].Cl`, in series [1], the solubility amounted to 21 mM.
Same read-out and setting: the figure for `Cl.[O-][n+]1nc(CCCO)[n+]([O-])c2ccccc21` is 50 mM; for `Cl.[O-][n+]1nc(CCO)[n+]([O-])c2ccccc21` it is 34 mM.
Take `CCc1n[n+]([O-])c2ccc(OCCCO)cc2[n+]1[O-]`: the “Ratio IC50” value with HT-29 [2] was found to be 54; in the series with SiHa [3], 105. Further, the pIC50 in the series on HT-29 [4] is 4.77; in the series with SiHa [5], 5.07. Moreover, in the series with HT-29 [6], the Activity came to 108.9 µM·h. For the same molecule, the Penetration half distance in the series on HT-29 [7] was 34 µm.
On to `CCc1n[n+]([O-])c2cc(OCCCO)ccc2[n+]1[O-].Cl`, for which, in series [1], the solubility was 17 mM.
Regarding `Cc1ccc2c(c1)[n+]([O-])c(CCO)n[n+]2[O-].Cl`, the solubility in series [1] was found to be 7 mM.
Regarding `CCc1n[n+]([O-])c2ccc(OCCO)cc2[n+]1[O-]`, the “Ratio IC50” value amounted to 54 in the series with HT-29 [2] and 203 in the series with SiHa [3]. Further, the pIC50 in the series on HT-29 [4] was 4.84; with SiHa [5], 5.10. Moreover, in the series on HT-29 [6], the Activity came out at 97.3 µM·h. For the same molecule, the Penetration half distance in the series on HT-29 [7] amounted to 34 µm.
Take `CCc1n[n+]([O-])c2cc(OCCOC)ccc2[n+]1[O-].Cl`: the solubility in series [1] amounted to 2 mM.
The same measure, in the same setting: under `CCc1n[n+]([O-])c2ccc(OCCN(C)C)cc2[n+]1[O-].Cl` stands > 49 mM; under `CCc1n[n+]([O-])c2cc(OCCN(C)C)ccc2[n+]1[O-].Cl`, > 51 mM.
On the same count and under the same terms, under `Cc1n[n+]([O-])c2ccccc2[n+]1[O-].Cl` stands 28 mM; under `Cl.[O-][n+]1nc(CCCN2CCOCC2)[n+]([O-])c2ccccc21`, > 46 mM.
On the same count and under the same terms, under `COCCCc1n[n+]([O-])c2ccccc2[n+]1[O-].Cl` stands 21 mM.
`CCc1n[n+]([O-])c2ccc(OCCCN3CCOCC3)cc2[n+]1[O-].Cl`: the solubility in series [1] was > 47 mM.
On the same count and under the same terms, the figure for `Cl.[O-][n+]1nc(CCN2CCOCC2)[n+]([O-])c2ccccc21` is 42 mM; for `CCc1n[n+]([O-])c2ccc(C)cc2[n+]1[O-].Cl` it is 4 mM; for `COc1n[n+]([O-])c2ccccc2[n+]1[O-].Cl` it is 23 mM.
Turning to `CCc1n[n+]([O-])c2ccc(OCCN3CCCCC3)cc2[n+]1[O-].Cl`, in series [1], the solubility is > 48 mM.
As for `CCc1n[n+]([O-])c2ccccc2[n+]1[O-].Cl`, in series [1], the solubility came to 15 mM.
The same measure, in the same setting: the figure for `CCc1n[n+]([O-])c2cc(OCCCN3CCOCC3)ccc2[n+]1[O-].Cl` is > 48 mM.
Regarding `COc1n[n+]([O-])c2ccccc2[n+]1[O-]`, the figures for the “Ratio IC50” value in the series on HT-29 [2] and with SiHa [3] were 1 and 4, respectively. Moreover, the results for the pIC50 with HT-29 [4] and in the series on SiHa [5] were 5.51 and 5.96, respectively. Also, the Penetration half distance with HT-29 [7] worked out at 34 µm.
For `[O-][n+]1nc(-c2ccccc2)[n+]([O-])c2ccccc21`, in that order: 2, 1, 5.36, 5.66 and 34 µm.
For `COCCc1n[n+]([O-])c2ccc(C)cc2[n+]1[O-].Cl`, the solubility in series [1] was found to be 3 mM.
Still for that read-out and setting: the figure for `COCCc1n[n+]([O-])c2ccccc2[n+]1[O-].Cl` is > 21 mM; for `CN(C)CCCc1n[n+]([O-])c2ccccc2[n+]1[O-].Cl` it is 51 mM; for `CCc1n[n+]([O-])c2ccc(OCCCO)cc2[n+]1[O-].Cl` it is 10 mM.
With `Cl.[O-][n+]1nc(-c2ccccc2)[n+]([O-])c2ccccc21`, the solubility in series [1] worked out at 0.3 mM.
On the same count and under the same terms, under `CCc1n[n+]([O-])c2ccc(OCCOC)cc2[n+]1[O-].Cl` stands 3 mM; under `CCc1n[n+]([O-])c2ccc(OC)cc2[n+]1[O-].Cl`, 3 mM.
